In the library only some 2.3% were active in any assay of this set; here they are far more common.
SF1 activator: activates the human nuclear receptor SF-1 | Q13285 | CHO-K1 Gal4-SF-1 LBD luciferase reporter; % increase over DMSO SF-1-specific signal | activation, % at 10 µM | 65,000 tested, 1.9% active;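 active means activation above the mean activation of all tested compounds plus 3 SD, cut at about 50% in these data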
Target sequence (Q13285 whole entry, looked up, the tested form may be a part): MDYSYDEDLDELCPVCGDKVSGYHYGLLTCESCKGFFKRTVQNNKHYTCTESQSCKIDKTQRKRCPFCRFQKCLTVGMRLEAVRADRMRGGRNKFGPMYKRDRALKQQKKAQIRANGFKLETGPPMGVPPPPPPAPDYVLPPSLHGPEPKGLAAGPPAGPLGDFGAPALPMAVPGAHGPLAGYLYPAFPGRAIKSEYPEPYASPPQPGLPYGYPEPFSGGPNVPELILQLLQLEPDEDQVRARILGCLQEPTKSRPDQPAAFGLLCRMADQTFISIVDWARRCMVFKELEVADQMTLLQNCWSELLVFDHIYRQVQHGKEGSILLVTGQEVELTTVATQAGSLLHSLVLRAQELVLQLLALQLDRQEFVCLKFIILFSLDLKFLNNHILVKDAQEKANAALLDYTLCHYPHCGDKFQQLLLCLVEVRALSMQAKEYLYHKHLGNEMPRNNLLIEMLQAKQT
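Test system: transient Gal4-SF-1 LBD reporter, CHO-K1; Amount: 4,000 CHO-K1 cells per well; Doses: 10 µM only; Timing: compound exposure 20 h at 37 °C; Signal: luciferase light emission; Read-out basis: percent activation relative to DMSO median and mock-transfected background; Control set: DMSO negative control and −SF1 background wells; Replicates: one test per compound.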
MT1-MMP txn act: MT1-MMP promoter transcription activation; HT1080 MT1-MMP promoter luciferase reporter, luminescence, overnight; hits give high values; activation factor at 10 µM; 86,000 tested, 0.16% active;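 active means activation factor of at least 2 for MT1-MMP transcription at 10 µM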
JNK3 inh: blocks human JNK3 kinase activity | purified JNK3 kinase activity, HTS | P53779 | inhibition, % at 8 µM | 60,000 tested, 0.61% active | AID 746; in the data active means inhibition above about 17%;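 further: 0% = DMSO and 100% = reference inhibitor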
RORa activator: RORA (human) activation | P35398 | CHO-K1 Gal4-RORA LBD luciferase reporter, luminescence; percent increase over mock-subtracted basal signal | activation, % at 10 µM | 65,000 tested, 1.5% active;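 active means activation above the mean of all tested compounds plus 3 SD, cut at about 49% in these data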;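 further: 0% = DMSO-treated RORA cells and 100% = added signal equal to DMSO minus mock-transfected cells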
Starred values were filed as active, the others as inactive.

Screening COc1cccc(NC(=O)CCCn2c(=O)[nH]c3ccccc3c2=O)c1 returned SF1 activator 6.2, MT1-MMP txn act 1.1, JNK3 inh 19.0* and RORa activator 32.1.
CC(=O)C1=C(C)Nc2ncnn2C1c1ccc(Cl)cc1Cl (stereo not drawn) was read as SF1 activator -18.1, MT1-MMP txn act 1.2, JNK3 inh -0.7 and RORa activator -4.9.
`CCOC(=O)c1sc(Nc2nc3c(OC)cccc3s2)nc1C` gave SF1 activator 64.1*, MT1-MMP txn act 1.6, JNK3 inh -16.7 and RORa activator 10.9.
`COc1ccc2nc(NC(=O)c3cccc(S(=O)(=O)N4CCOCC4)c3)sc2c1` gave MT1-MMP txn act 1.1.
`CCc1nnc(NC(=O)CSc2nc3c(cc2C#N)CCC3)s1` gave SF1 activator 75.3*, MT1-MMP txn act 0.8, JNK3 inh 6.8 and RORa activator 7.1.
`Cc1ccc(-c2nc3cnccn3c2Nc2ccc3c(c2)OCO3)o1` gave SF1 activator 23.4, JNK3 inh -3.6 and RORa activator 16.9.
Screening COc1cccc(N2CCN(c3ncnc4c3cnn4-c3ccc(C)cc3C)CC2)c1 returned SF1 activator -37.3, MT1-MMP txn act 1.2, JNK3 inh -1.0 and RORa activator -25.1.
`Nc1n[nH]c(-c2ccccc2)n1` gave MT1-MMP txn act 1.1.
For O=C(Nc1nnc(C2CCCCC2)s1)c1ccco1 the results were SF1 activator 70.3*, MT1-MMP txn act 1.3, JNK3 inh 2.1 and RORa activator 6.4.
For N#CCCn1cc(/C=N/O)c(-c2ccc(-c3ccccc3)cc2)n1 the results were SF1 activator 56.7*, MT1-MMP txn act 1, JNK3 inh -5.2 and RORa activator 34.5.
Screening O=C(NCCSCc1ccco1)Nc1ccc(Cl)cc1 returned SF1 activator 65.0*, MT1-MMP txn act 1.5, JNK3 inh 2.3 and RORa activator 45.5.
For CCOc1ccccc1-c1nc(-c2ccncc2)no1 the results were MT1-MMP txn act 1.3.
O=C(NCc1ccco1)c1ccc(Br)s1 was read as SF1 activator -0.1, MT1-MMP txn act 1.2, JNK3 inh 5.0 and RORa activator 13.6.
Screening CCOC(=O)c1cccc(NC(=O)c2cc3sccc3n2C)c1 returned SF1 activator 55.2*, MT1-MMP txn act 1.5, JNK3 inh 3.4 and RORa activator 36.0.
For COc1ccc(OCc2ccc(C(=O)O)cc2)cc1 the results were SF1 activator 63.7*, MT1-MMP txn act 1.3, JNK3 inh 1.1 and RORa activator 16.6.
Screening CCCCc1ccc(N2C(=O)[C@@H]3C(CC(N)=O)NC4(C(=O)Nc5ccc(F)cc54)[C@@H]3C2=O)cc1 (stereo partly drawn) returned MT1-MMP txn act 1.2.
`c1ccc(-c2c3ccccc3nc3[nH]c4ccccc4c23)cc1` gave MT1-MMP txn act 1.1.
`O=C1C(C=NCc2cccnc2)=C(O)c2ccccc21` gave SF1 activator 45.1, MT1-MMP txn act 0.9, JNK3 inh 28.4* and RORa activator 53.0*.
Screening O=C(c1ccccc1)N1CCCC(C(=O)N2CCCCCC2)C1 (stereo not drawn) returned SF1 activator -11.6, MT1-MMP txn act 1, JNK3 inh -0.6 and RORa activator -19.5.
For CC1(CCc2ccc(O)cc2)NC(=O)NC1=O (stereo not drawn) the results were MT1-MMP txn act 1.
`COc1ccc(C2SCC(=O)N2c2c(C)n(C)n(-c3ccccc3)c2=O)cc1OC` (stereo not drawn) gave MT1-MMP txn act 1.1.
For C=C(CC1([C@@H](NP(=O)(c2ccccc2)c2ccccc2)[C@H]2C[C@@H]2CCCC)CC1)c1cccc(OC)c1 the results were MT1-MMP txn act 1.
Screening CCn1c(CNC(=O)c2ccco2)nnc1SCC(=O)Nc1ccc(Br)cc1F returned MT1-MMP txn act 1.2.
For COC(=O)c1cccc(NC(=O)c2cccnc2)c1 the results were MT1-MMP txn act 0.9.
Screening CC(=O)Nc1cccc(-c2nnc(-c3ccccc3)o2)c1 returned SF1 activator 50.6*, MT1-MMP txn act 1.5 and RORa activator 28.2.
Nc1nc(CSc2n[nH]c(-c3ccccc3)n2)nc(Nc2ccccc2)n1 was read as SF1 activator 34.3, MT1-MMP txn act 1.1, JNK3 inh 6.0 and RORa activator 71.8*.
For CNc1nc(N2CCc3ccccc32)ncc1F the results were SF1 activator 75.3*, MT1-MMP txn act 1.5, JNK3 inh -3.7 and RORa activator 40.7.
For COc1ccc(-c2nnc(SCC(=O)c3cc(C)n(Cc4cccs4)c3C)o2)cc1 the results were SF1 activator -11.6, MT1-MMP txn act 1.1, JNK3 inh -0.9 and RORa activator 7.1.
S=C1N(c2ccccc2)C(c2cccc3ccccc23)N2CCCN12 (stereo not drawn) was read as MT1-MMP txn act 1.2.
`CCOCC(=O)Nc1nc2ccc(OCC)cc2s1` gave SF1 activator 35.6, JNK3 inh -5.3 and RORa activator 11.3.
For O=C(c1cccc2c1-c1ccccc1/C2=N/O)N1CCCCC1 the results were SF1 activator 1.6, MT1-MMP txn act 1.1, JNK3 inh 26.4* and RORa activator -15.3.
`CCOC(=O)/C(=C\Nc1ccc(OC(F)(F)F)cc1)Sc1ncc(C(F)(F)F)cc1Cl` gave MT1-MMP txn act 1.2.
`Fc1ccc(CSc2nc3ncc(Br)cc3[nH]2)cc1` gave MT1-MMP txn act 1.3.
`Cn1ncc2c1ncn1nc(CCc3ccccc3)nc21` gave SF1 activator 49.7*, MT1-MMP txn act 1.5, JNK3 inh 2.0 and RORa activator 43.8.
Screening CCN(CC)c1ccc(-c2nc3cnccc3n2C)cc1 returned SF1 activator 36.6, MT1-MMP txn act 1.7, JNK3 inh -10.4 and RORa activator 67.3*.
Cn1nnnc1SCc1ccc(C(=O)Nc2nccs2)cc1 was read as SF1 activator 56.8*, MT1-MMP txn act 1.7, JNK3 inh 19.9* and RORa activator 44.4.
`O=C(CSc1ccccn1)c1ccc(F)cc1` gave SF1 activator 17.7, MT1-MMP txn act 1.4, JNK3 inh -2.8 and RORa activator 16.9.
`Cc1ccc(-c2nc(C#N)c(NCCc3ccccn3)o2)cc1` gave SF1 activator 54.4*, MT1-MMP txn act 1.2, JNK3 inh 1.0 and RORa activator 61.0*.
O=C(Cc1c[nH]c2ccccc12)NCc1ccc2c(c1)OCO2 was read as SF1 activator 6.1, MT1-MMP txn act 1.6, JNK3 inh -4.2 and RORa activator 5.1.
COc1cccc(C(=O)Nc2cccc(-c3nnc(-c4ccccc4)o3)c2)c1 was read as SF1 activator 92.1*, MT1-MMP txn act 1, JNK3 inh 13.1 and RORa activator 13.2.
For O=C(CN1N=C(C(F)(F)F)CC1(O)c1ccc([N+](=O)[O-])cc1)c1ccccc1 (stereo not drawn) the results were MT1-MMP txn act 1.1.
Screening Cc1cc(C(=O)Nc2sc3c(c2C#N)CCCC3)no1 returned SF1 activator 71.0*, MT1-MMP txn act 1.2, JNK3 inh 5.6 and RORa activator 40.7.
